The subject of assay [1] is MDA-MB-231. Description: Induction of apoptosis in human MDA-MB-231 cells expressing p53 R280K mutant assessed increase in number of Annexin-V stained cells at 6 to 12 uM incubated for 24 hrs by AnnexinV-FITC and PI staining based flow cytometry. The class given is functional, cell-based. Particulars: dose 6-12 µM. In a few lines: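 24 h treatment, DMSO control. Cells scraped, washed in PBS, then given fluorochrome-conjugated Annexin V for 15 min at RT in the dark, followed by PI (0.1 µg/ml) in binding buffer. Read by flow cytometry on LSRFortessa. Annexin V-positive cells expressed relative to the DMSO control.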

Assay [2] has as its system MDA-MB-231. The assay can be described thus: Antiproliferative activity against human MDA-MB-231cells expressing p53 R280K mutant assessed as inhibition of cell growth at 10 to 50 uM incubated for 24 hrs by WST-1 assay. The class given is functional, cell-based. Particulars: dose 10-50 µM. In a few lines:
(§1)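 WST-1 proliferation assay. Compound diluted in DMSO so that 10 μl of stock in 1 ml of cells (40,000 cells/ml) gives the test concentration at 1% DMSO. Cells plated at 4,000/well in duplicate and incubated at 37 °C for 24 h or 72 h. Result given as % of the 1% DMSO control.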
On the technique in general: Tetrazolium dyes change colour on reduction, which living cells bring about.

The subject of the next assay is MDA-MB-436. Description: Antiproliferative activity against human p53-null MDA-MB-436 cells assessed as inhibition of cell growth at 10 to 50 uM measured after 24 to 72 hrs by WST-1 assay. The class given is functional, cell-based. Particulars: dose 10-50 µM, time 24-72 hrs. In outline: as §1
In assay [3] the test system is Cellular tumor antigen p53 (Homo sapiens), P04637 [R280K]. Description: Reactivation of transactivation function to p53 R280K mutant in human MDA-MB-231 cells assessed as ATM activation by measuring increase in phosphorylation of ATM at serine 1981 residue at 6 uM measured after 24 hrs by immunoblot analysis. The class given is cell-based. Particulars: filed as activator. In outline:
(§2)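 DMSO or 6 µM for 24 h. 250 µg of lysate run on 4-12% SDS-PAGE, blot probed with anti-pATM Ser1981 (1:500), then anti-mouse HRP secondary with ECL detection. GAPDH reprobe as control. Triplicate experiments.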

Assay [4] has as its system Cellular tumor antigen p53 (Homo sapiens), P04637 [R273H]. Description: Reactivation of transactivation function to p53 R273H mutant in human MDA-MB-468 cells assessed as ATM activation by measuring increase in phosphorylation of ATM at serine 1981 residue at 6 uM measured after 24 hrs by immunoblot analysis. Particulars: filed as activator. The class given is cell-based. In a few lines:
as §2
A general note: In western blotting, separated proteins are transferred to a membrane and probed.

Molecules are shown by their SMILES. Activity calls are given as the source filed them. No cut-off for these calls is given here.

For the compound `[Se]=C=NCCC12CC3CC(CC(C3)C1)C2`, the outcome in the assay on MDA-MB-231 [1] was Active.

Take `S=C=NCCCC12CC3CC(CC(C3)C1)C2`: the Activity entry in the assay on MDA-MB-231 [2] is “Dose-Dependent Effect”. Moreover, the outcome in the assay on MDA-MB-436 was inactive. In addition, the outcome in assay [3] and in assay [4] was Active.

The record behind these values is ChEMBL document CHEMBL5038582, “Adamantyl Isothiocyanates as Mutant p53 Rescuing Agents and Their Structure-Activity Relationships” (J Med Chem, 2021).
